Assay results from ChEMBL document CHEMBL4138167, “Cytotoxicity, Hemolytic Toxicity, and Mechanism of Action of Pulsatilla Saponin D and Its Synthetic Derivatives” (J Nat Prod, 2018).
Activity calls are given as the source filed them. No cut-off for these calls is given here.

What was measured:
[1] = system: A549; test: Cytotoxicity against human A549 cells after 48 hrs by MTT assay; format: functional, cell-based; conditions: A549, 48 h
[2] = Hemolytic activity against New Zealand rabbit erythrocytes measured after 60 mins; format: ADME, cell-based, Oryctolagus cuniculus, Erythrocyte; conditions: read-out: HD50
Outline: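 Nonheparinized rabbit blood; erythrocytes washed three times in PBS pH 7.4, 10% suspension; compounds from 10 mM DMSO stock diluted in PBS to 5-500 μM; 100 μL suspension plus 1 mL sample, 37 °C 60 min with periodic stirring; centrifuged, supernatant A540; distilled water = 100% hemolysis, PBS blank subtracted; triplicate; HD50 = concentration giving 50% maximal hemolysis.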

[3] = (§1) Cytotoxicity against human KBVIN cells after 72 hrs by sulforhodamine B assay; format: functional, cell-based
[4] = system: A549; test: Cytotoxicity against human A549 cells after 72 hrs by sulforhodamine B assay; format: functional, cell-based; conditions: for IC50: A549, 72 h
[5] = system: MDA-MB-231; test: Cytotoxicity against human MDA-MB-231 cells after 72 hrs by sulforhodamine B assay; format: functional, cell-based; conditions: for IC50: MDA-MB-231, 72 h
[6] = system: KB; test: Cytotoxicity against human KB cells after 72 hrs by sulforhodamine B assay; format: functional, cell-based
[7] = system: MCF7; test: Cytotoxicity against human MCF7 cells after 72 hrs by sulforhodamine B assay; format: functional, cell-based; conditions: for IC50: MCF7, 72 h
[8] = species on record: Homo sapiens; test: as §1; format: functional, cell-based
[9] = system: A549; test: Cell cycle arrest in human A549 cells assessed as accumulation at G1-phase at 2 uM after 24 hrs by propidium iodide staining based flow cytometric analysis (reference value: 46.6%); format: functional
[10] = system: A549; test: Cell cycle arrest in human A549 cells assessed as accumulation at G1-phase at 4 uM after 24 hrs by propidium iodide staining based flow cytometric analysis (reference value: 46.6%); format: functional
[11] = system: A549; test: Cell cycle arrest in human A549 cells assessed as accumulation at G1-phase at 8 uM after 24 hrs by propidium iodide staining based flow cytometric analysis (reference value: 46.6%); format: functional
[12] = system: A549; test: Induction of apoptosis in human A549 cells assessed as early apoptotic cells at 2 uM after 24 hrs by Annexin-V-FITC/propidium iodide staining based flow cytometric method (reference value: 1.43%); format: functional
[13] = system: A549; test: Induction of apoptosis in human A549 cells assessed as early apoptotic cells at 4 uM after 24 hrs by Annexin-V-FITC/propidium iodide staining based flow cytometric method (reference value: 1.43%); format: functional
[14] = system: A549; test: Induction of apoptosis in human A549 cells assessed as early apoptotic cells at 8 uM after 24 hrs by Annexin-V-FITC/propidium iodide staining based flow cytometric method (reference value: 1.43%); format: functional
[15] = system: A549; test: Induction of apoptosis in human A549 cells assessed as late apoptotic cells at 2 uM after 24 hrs by Annexin-V-FITC/propidium iodide staining based flow cytometric method (reference value: 2.97%); format: functional
[16] = system: A549; test: Induction of apoptosis in human A549 cells assessed as late apoptotic cells at 4 uM after 24 hrs by Annexin-V-FITC/propidium iodide staining based flow cytometric method (reference value: 2.97%); format: functional
[17] = system: A549; test: Induction of apoptosis in human A549 cells assessed as late apoptotic cells at 8 uM after 24 hrs by Annexin-V-FITC/propidium iodide staining based flow cytometric method (reference value: 2.97%); format: functional
[18] = system: A549; test: Induction of apoptosis in human A549 cells assessed as increase in cleaved PARP level at 2 to 8 uM by Western blot analysis; format: functional, cell-based
Outline: (§2)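 A549 cells exposed 24 h; lysed in Tris-Cl pH 6.8/4% SDS/glycerol/β-mercaptoethanol/PMSF/aprotinin buffer, cleared 12000g 15 min 4 °C, protein by BCA; 10-15% SDS-PAGE, PVDF transfer, primary antibodies overnight 4 °C, HRP secondaries, ECL detection; Lam A as loading control.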

[19] = system: A549; test: Induction of apoptosis in human A549 cells assessed as reduction in procaspase-3 level at 2 to 8 uM by Western blot analysis; format: functional, cell-based; outline: as §2
[20] = system: A549; test: Induction of apoptosis in human A549 cells assessed as reduction in procaspase-9 level at 2 to 8 uM by Western blot analysis; format: functional, cell-based; outline: as §2
[21] = system: A549; test: Induction of apoptosis in human A549 cells assessed as reduction in procaspase-8 level at 2 to 8 uM by Western blot analysis; format: functional, cell-based; outline: as §2

| SMILES | IC50 [1] | HC50 at 1 h [2] | IC50 [3] | IC50 [4] | IC50 [5] | IC50 [6] | IC50 [7] | further results |
| --- | --- | --- | --- | --- | --- | --- | --- | --- |
| C[C@@H]1O[C@@H](O[C@H]2[C@H](O[C@H]3CC[C@@]4(C)[C@@H](CC[C@]5(C)[C@@H]4C(=O)C=C4[C@@H]6CC(C)(C)CC[C@]6(C(=O)O)CC[C@]45C)[C@]3(C)CO)OC[C@H](O[C@@H]3O[C@H](CO)[C@@H](O)[C@H](O)[C@H]3O)[C@@H]2O)[C@H](O)[C@H](O)[C@H]1O | > 10 µM | 239 µM | – | – | – | – | – | – |
| C[C@@H]1O[C@@H](O[C@H]2[C@H](O[C@H]3CC[C@@]4(C)[C@@H](CC[C@]5(C)[C@@H]4CC(=O)[C@@H]4[C@@H]6CC(C)(C)CC[C@]6(C(=O)O)CC[C@]45C)[C@]3(C)CO)OC[C@H](O[C@@H]3O[C@H](CO)[C@@H](O)[C@H](O)[C@H]3O)[C@@H]2O)[C@H](O)[C@H](O)[C@H]1O | > 10 µM | 73.1 µM | – | – | – | – | – | – |
| C[C@@H]1O[C@@H](O[C@H]2[C@H](O[C@H]3CC[C@@]4(C)[C@@H](CC[C@]5(C)[C@@H]4CC(=O)[C@]46OC(=O)[C@@]7(CCC(C)(C)C[C@H]74)CC[C@@]56C)[C@]3(C)CO)OC[C@H](O[C@@H]3O[C@H](CO)[C@@H](O)[C@H](O)[C@H]3O)[C@@H]2O)[C@H](O)[C@H](O)[C@H]1O | > 10 µM | 290 µM | – | – | – | – | – | – |
| CC(=O)O[C@H]1C(=O)[C@@]2(C)[C@H]([C@H](OC(=O)c3ccccc3)[C@]3(O)C[C@H](OC(=O)[C@H](O)[C@@H](NC(=O)c4ccccc4)c4ccccc4)C(C)=C1C3(C)C)[C@]1(OC(C)=O)CO[C@@H]1C[C@@H]2O [PACLITAXEL] | – | – | 1.86 µM | – | – | – | – | – |
| CC1(C)CC[C@]2(C(=O)O)CC[C@]3(C)C(=CC[C@@H]4[C@@]5(C)CC[C@H](O)[C@@](C)(CO)[C@@H]5CC[C@]43C)[C@@H]2C1 [HEDERAGENIN] | – | – | > 10 µM | > 10 µM | > 10 µM | > 10 µM | > 10 µM | – |
| CCOC(=O)CNC(=O)[C@]12CCC(C)(C)C[C@H]1C1=CC[C@@H]3[C@@]4(C)CC[C@H](OC(C)=O)[C@@](C)(COC(C)=O)[C@@H]4CC[C@@]3(C)[C@]1(C)CC2 | – | – | 4.9 µM | 4.6 µM | 5.5 µM | 4.2 µM | 7.7 µM | – |
| CC(=O)OC[C@@]1(C)[C@@H]2CC[C@]3(C)[C@H](CC=C4[C@@H]5CC(C)(C)CC[C@]5(C(=O)O)CC[C@]43C)[C@@]2(C)CC[C@@H]1OC(C)=O | – | – | 8.5 µM | 6.2 µM | > 10 µM | 7.4 µM | > 10 µM | – |
| C[C@@H]1O[C@@H](O[C@H]2[C@H](O[C@H]3CC[C@@]4(C)[C@@H](CC[C@]5(C)[C@@H]4CC=C4[C@@H]6CC(C)(C)CC[C@]6(C(=O)O)CC[C@]45C)[C@]3(C)CO)OC[C@H](O[C@@H]3O[C@H](CO)[C@@H](O)[C@H](O)[C@H]3O)[C@@H]2O)[C@H](O)[C@H](O)[C@H]1O [HEDERACOLCHISIDE A] | 6 µM | – | – | – | – | – | – | – |
| CCOC(=O)CCCNC(=O)[C@]12CCC(C)(C)C[C@H]1C1=CC[C@@H]3[C@@]4(C)CC[C@H](OC(C)=O)[C@@](C)(COC(C)=O)[C@@H]4CC[C@@]3(C)[C@]1(C)CC2 | – | > 500 µM | 5.1 µM | 2.8 µM | – | 3.6 µM | 8.6 µM | Activity [4]: Dose-dependent effect; Activity [5]: Dose-dependent effect; Activity [6]: Dose-dependent effect; Activity [8]: Dose-dependent effect; Activity [7]: Dose-dependent effect; Activity [9]: 53.4%; Activity [10]: 61.1%; Activity [11]: 68.4%; Activity [12]: 14.8%; Activity [13]: 26.5%; Activity [14]: 30.3%; Activity [15]: 3.8%; Activity [16]: 4.4%; Activity [17]: 4.87%; Activity [18]: Active; Activity [19]: Active; Activity [20]: Active; Activity [21]: Active |
| C[C@@H]1O[C@@H](O[C@H]2[C@H](O[C@H]3CC[C@@]4(C)[C@@H](CC[C@]5(C)[C@@H]4C(=O)C=C4[C@@H]6CC(C)(C)CC[C@]6(C(=O)NCC(=O)O)CC[C@]45C)[C@]3(C)CO)OC[C@H](O[C@@H]3O[C@H](CO)[C@@H](O)[C@H](O)[C@H]3O)[C@@H]2O)[C@H](O)[C@H](O)[C@H]1O | > 10 µM | – | – | – | – | – | – | – |
| CC1(C)CC[C@]2(C(=O)NCCCC(=O)O)CC[C@]3(C)C(=CC[C@@H]4[C@@]5(C)CC[C@H](O)[C@@](C)(CO)[C@@H]5CC[C@]43C)[C@@H]2C1 | – | – | > 10 µM | > 10 µM | > 10 µM | > 10 µM | > 10 µM | – |
| CC1(C)CC[C@]2(C(=O)NCCCCCC(=O)O)CC[C@]3(C)C(=CC[C@@H]4[C@@]5(C)CC[C@H](O)[C@@](C)(CO)[C@@H]5CC[C@]43C)[C@@H]2C1 | – | – | > 10 µM | > 10 µM | > 10 µM | > 10 µM | > 10 µM | – |
| CC1(C)CC[C@]2(C(=O)NCC(=O)O)CC[C@]3(C)C(=CC[C@@H]4[C@@]5(C)CC[C@H](O)[C@@](C)(CO)[C@@H]5CC[C@]43C)[C@@H]2C1 | – | – | > 10 µM | > 10 µM | > 10 µM | > 10 µM | > 10 µM | – |
| C[C@@H]1O[C@@H](O[C@H]2[C@H](O[C@H]3CC[C@@]4(C)[C@@H](CC[C@]5(C)[C@@H]4C[C@H](O)[C@]46OC(=O)[C@@]7(CCC(C)(C)C[C@H]74)CC[C@]65C)[C@]3(C)CO)OC[C@H](O[C@@H]3O[C@H](CO)[C@@H](O)[C@H](O)[C@H]3O)[C@@H]2O)[C@H](O)[C@H](O)[C@H]1O | > 10 µM | 308 µM | – | – | – | – | – | – |
| CCOC(=O)CCCCCNC(=O)[C@]12CCC(C)(C)C[C@H]1C1=CC[C@@H]3[C@@]4(C)CC[C@H](OC(C)=O)[C@@](C)(COC(C)=O)[C@@H]4CC[C@@]3(C)[C@]1(C)CC2 | – | – | > 10 µM | 5.1 µM | – | 6.9 µM | > 10 µM | – |
